Laboratory results from ChEMBL document CHEMBL4325892, “4-tert-Pentylphenoxyalkyl derivatives - Histamine H3 receptor ligands and monoamine oxidase B inhibitors” (Bioorg Med Chem Lett, 2018).

Legend:
[1] = target: T1, Amine oxidase [flavin-containing] B (Homo sapiens, UniProt P27338); experiment: Inhibition of human MAO-B expressed in baculovirus infected BTI insect cells using p-tyramine as substrate preincubated for 30 mins followed by substrate addition and measured after 1 hr by fluorescence-based Amplex Red MAO assay
T1 sequence (P27338 whole entry): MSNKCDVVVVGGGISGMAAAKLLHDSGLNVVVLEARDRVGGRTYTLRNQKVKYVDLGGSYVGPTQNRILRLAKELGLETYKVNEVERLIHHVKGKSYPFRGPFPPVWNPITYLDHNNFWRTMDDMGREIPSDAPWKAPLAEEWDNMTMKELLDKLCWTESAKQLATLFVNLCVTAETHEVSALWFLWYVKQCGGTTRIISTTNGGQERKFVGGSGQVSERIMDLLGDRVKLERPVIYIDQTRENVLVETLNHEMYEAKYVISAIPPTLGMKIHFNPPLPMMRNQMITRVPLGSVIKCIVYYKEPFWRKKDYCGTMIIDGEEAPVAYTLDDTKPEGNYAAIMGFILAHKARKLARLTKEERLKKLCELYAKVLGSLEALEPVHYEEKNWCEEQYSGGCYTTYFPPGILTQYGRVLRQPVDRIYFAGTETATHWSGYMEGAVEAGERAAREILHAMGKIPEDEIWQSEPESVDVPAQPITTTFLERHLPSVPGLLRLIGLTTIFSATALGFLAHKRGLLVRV

Histamine H3 receptor = Histamine H3 receptor (Homo sapiens, UniProt Q9Y5N1); experiment: Displacement of [3H]-N-alpha-methylhistamine from human H3 receptor expressed in CHO-K1 cell membranes after 60 mins by microbeta2 scintillation counting analysis
Procedure, shortened: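 Radioligand binding with [3H]Nα-methylhistamine on membrane preparations from CHO-K1 cells stably expressing human H3 receptor; Ki reported as the mean of two independent experiments ± SEM.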

MAO-A = target: T2, MAO-A (Homo sapiens, UniProt P21397); experiment: Inhibition of human MAO-A expressed in baculovirus infected BTI insect cells at 10 uM using p-tyramine as substrate preincubated for 30 mins followed by substrate addition and measured after 1 hr by fluorescence-based Amplex Red MAO assay relative to control; conditions: probe p-tyramine
T2 sequence (P21397 whole entry): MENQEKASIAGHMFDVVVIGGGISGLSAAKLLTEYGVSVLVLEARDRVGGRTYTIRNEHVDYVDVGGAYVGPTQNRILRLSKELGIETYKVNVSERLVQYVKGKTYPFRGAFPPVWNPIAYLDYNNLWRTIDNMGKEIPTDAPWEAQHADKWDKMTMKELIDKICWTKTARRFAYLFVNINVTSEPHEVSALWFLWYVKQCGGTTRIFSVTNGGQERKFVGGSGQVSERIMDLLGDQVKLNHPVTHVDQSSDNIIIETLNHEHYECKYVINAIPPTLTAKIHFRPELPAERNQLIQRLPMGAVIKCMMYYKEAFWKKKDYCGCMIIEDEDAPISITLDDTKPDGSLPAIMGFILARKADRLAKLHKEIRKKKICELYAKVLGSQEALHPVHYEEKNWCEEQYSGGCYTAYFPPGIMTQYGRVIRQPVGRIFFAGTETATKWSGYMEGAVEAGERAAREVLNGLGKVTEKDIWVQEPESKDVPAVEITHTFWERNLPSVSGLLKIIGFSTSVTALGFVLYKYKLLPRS

[2] = target: T1, Amine oxidase [flavin-containing] B; experiment: Inhibition of human MAO-B expressed in baculovirus infected BTI insect cells at 1 uM using p-tyramine as substrate preincubated for 30 mins followed by substrate addition and measured after 1 hr by fluorescence-based Amplex Red MAO assay relative to control
[3] = target: T1, Amine oxidase [flavin-containing] B; experiment: Reversible inhibition of human MAO-B expressed in baculovirus infected BTI insect cells at IC80 preincubated with compound and p-tyramine for 22 mins followed by p-tyramine increase to 1 mM and measured every minute for 5 hrs by fluorescence assay
Procedure, shortened: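 Reversibility test: hMAO B preincubated with inhibitor in the presence of 10 μM para-tyramine. After 22 min, para-tyramine raised to 1 mM, then fluorescence read every minute for 5 h.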

[4] = target: T1, Amine oxidase [flavin-containing] B; experiment: Non-competitive inhibition of human MAO-B expressed in baculovirus infected BTI insect cells at 0.2 to 20 nM preincubated with compound and p-tyramine for 22 mins followed by p-tyramine increase to 1 mM and measured every minute for 5 hrs by Lineweaver-Burk plot analysis
Procedure, shortened: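 Kinetic mode study: hMAO B activity measured at inhibitor 0, 0.2, 0.5 and 20 nM, each across six para-tyramine concentrations (0.05, 0.1, 0.5, 1.0, 1.5, 2.0 mM) to assign inhibition type.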

Sequence of Histamine H3 receptor (Q9Y5N1 whole entry): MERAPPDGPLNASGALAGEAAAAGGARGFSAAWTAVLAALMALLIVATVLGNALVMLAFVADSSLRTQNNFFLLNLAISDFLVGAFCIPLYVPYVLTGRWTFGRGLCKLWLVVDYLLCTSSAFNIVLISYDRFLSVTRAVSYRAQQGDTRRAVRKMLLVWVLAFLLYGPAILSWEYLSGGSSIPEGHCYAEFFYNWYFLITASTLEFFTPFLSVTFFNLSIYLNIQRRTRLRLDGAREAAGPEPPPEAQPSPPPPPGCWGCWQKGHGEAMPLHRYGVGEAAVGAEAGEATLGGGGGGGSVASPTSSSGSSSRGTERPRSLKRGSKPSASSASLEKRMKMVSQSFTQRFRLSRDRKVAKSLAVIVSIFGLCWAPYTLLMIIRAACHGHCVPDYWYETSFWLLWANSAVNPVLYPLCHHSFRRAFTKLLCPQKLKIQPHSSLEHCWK

Row | Compound | IC50 [1] [nM] | Ki (Histamine H3 receptor) [nM] | inhibition at 1 h, 10 µM (MAO-A) [%] | inhibition at 1 µM [2] [%] | inhibition (INH) [3] | inhibition (INH) [4]
1 | CCC(C)(C)c1ccc(OCCCCN2CCCC(C)C2)cc1 (configuration not stated) | 1230 | – | – | – | – | –
2 | CCC(C)(C)c1ccc(OCCCN2CCCC(C)(C)C2)cc1 | 417 | > 1000 | 7 | – | – | –
3 | CCC(C)(C)c1ccc(OCCCCCCCCN2CCCCCC2)cc1 | > 1000 | – | – | 40 | – | –
4 | CCC(C)(C)c1ccc(OCCCN2CCCCC2C)cc1 (configuration not stated) | 20 | 437 | 5 | – | Active | –
5 | CCC(C)(C)c1ccc(OCCCN2CCCC2)cc1 | 4.5 | 63 | 5 | – | Active | Active
6 | CCC(C)(C)c1ccc(OCCCCCCCN2CCCC(C)C2)cc1 (configuration not stated) | > 1000 | – | – | 35 | – | –
7 | CCC(C)(C)c1ccc(OCCCCCCCCN2CCCCC2)cc1 | > 1000 | – | – | 22 | – | –
8 | CCC(C)(C)c1ccc(OCCCN2CCC(C)CC2)cc1 | 2070 | 147 | – | – | – | –
9 | CCC(C)(C)c1ccc(OCCCCN2CCC(C)CC2)cc1 | > 1000 | – | – | 47 | – | –
10 | C[C@H](NCc1ccc(OCc2cccc(F)c2)cc1)C(N)=O [SAFINAMIDE] | – | – | – | – | Active | –
11 | CCC(C)(C)c1ccc(OCCCCCCN2CCCCCC2)cc1 | 390 | – | – | – | – | –
12 | CCC(C)(C)c1ccc(OCCCCCCN2CCCC(C)C2)cc1 (configuration not stated) | > 1000 | – | – | 46 | – | –
13 | CCC(C)(C)c1ccc(OCCCCCCCN2CCCCCC2)cc1 | 1490 | – | – | – | – | –
14 | CCC(C)(C)c1ccc(OCCCN2CCCCC2)cc1 | 19 | 37 | 14 | – | Active | –
15 | CCC(C)(C)c1ccc(OCCCCCN2CCCCCC2)cc1 | 1130 | – | – | – | – | –
16 | CCC(C)(C)c1ccc(OCCCCCCCCN2CCCC(C)C2)cc1 (configuration not stated) | > 1000 | – | – | 33 | – | –
17 | CCC(C)(C)c1ccc(OCCCN2CC(C)CC(C)C2)cc1 (configuration not stated) | 962 | 753 | 7 | – | – | –
18 | CCC(C)(C)c1ccc(OCCCCCN2CCC(C)CC2)cc1 | > 1000 | – | – | 48 | – | –
19 | CCC(C)(C)c1ccc(OCCCN2C(C)CCCC2C)cc1 (configuration not stated) | 22 | 140 | 5 | – | Active | –
20 | CCC(C)(C)c1ccc(OCCCN2CCCCCC2)cc1 | 65 | 298 | 12 | – | – | –
21 | CCC(C)(C)c1ccc(OCCCCCCN2CCCCC2)cc1 | > 1000 | – | – | 21 | – | –
22 | CCC(C)(C)c1ccc(OCCCCCCCN2CCC(C)CC2)cc1 | > 1000 | – | – | 35 | – | –
23 | CCC(C)(C)c1ccc(OCCCCCN2CCCC(C)C2)cc1 (configuration not stated) | > 1000 | – | – | 29 | – | –
24 | CCC(C)(C)c1ccc(OCCCCCCCN2CCCCC2)cc1 | > 1000 | – | – | 18 | – | –
25 | CCC(C)(C)c1ccc(OCCCN2CCCC(C)C2)cc1 (configuration not stated) | 428 | 100 | 11 | – | – | –
26 | CCC(C)(C)c1ccc(OCCCCCN2CCCCC2)cc1 | > 1000 | – | – | 28 | – | –
27 | CCC(C)(C)c1ccc(OCCCCN2CCCCCC2)cc1 | 609 | – | – | – | – | –
28 | CCC(C)(C)c1ccc(OCCCCCCN2CCC(C)CC2)cc1 | > 1000 | – | – | 37 | – | –
29 | CCC(C)(C)c1ccc(OCCCCN2CCCCC2)cc1 | 379 | – | 10 | – | – | –
30 | CCC(C)(C)c1ccc(OCCCCCCCCN2CCC(C)CC2)cc1 | > 1000 | – | – | 37 | – | –
